Assay outcomes deposited in PubChem by several laboratories.
A selection: hits, their analogues and other compounds. The true share with any hit is near 2.2%.
DNMT1 block: DNMT1 (human) enzyme inhibition. P26358. DNMT1 molecular beacon, Hinp1I cleavage, fluorescence. inhibition (reported as % activation of signal), % at 10 µM. actives 0.83% (n = 360,000). AID 588458; in the data active = inhibition above about 50%
Scp-1 inhibitor: blocks human Scp-1 phosphatase activity; Q9GZU7; Recombinant Scp1, phosphopeptide, malachite green phosphate absorbance; inhibition, % at 20 µM; actives 0.88% (n = 340,000);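 active = inhibition above about 50% at 20 µM, limit read from the data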
Target sequence (Q9GZU7 76-261 limits assumed): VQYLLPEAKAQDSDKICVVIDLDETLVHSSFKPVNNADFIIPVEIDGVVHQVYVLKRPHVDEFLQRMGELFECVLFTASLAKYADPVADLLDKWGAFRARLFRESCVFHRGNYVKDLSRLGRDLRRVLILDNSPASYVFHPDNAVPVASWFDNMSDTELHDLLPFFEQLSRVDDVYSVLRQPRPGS
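Test system: SCP-1 catalytic domain; Buffer or medium: Acidic Tris acetate buffer with magnesium and detergent; Also added: Phosphorylated 17-residue peptide substrate; Compound: single 20 µM dose, 1% DMSO; Schedule: enzyme reaction 45 min at room temperature, colour 5 min, stabilisation 30 min; Signal: Phosphate-binding colour reagent, absorbance read at 630 nm.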
SUMO1-SIM PPI: SUMO1-SIM interaction modulation | P63165 | SUMO1 binding to a labelled peptide, TR-FRET, 1 h | inhibition, % at 20 µM | actives 0.33% (n = 360,000); in the data active = inhibition above about 37%
Target sequence (P63165 whole entry, looked up): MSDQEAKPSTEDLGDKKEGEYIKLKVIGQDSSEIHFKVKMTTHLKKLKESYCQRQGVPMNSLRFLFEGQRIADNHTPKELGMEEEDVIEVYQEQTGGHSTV
GRK2 inh: inhibitors of human GRK2 displacing RNA aptamer | AID 488847 | actives 0.59% (n = 330,000) | inhibition of aptamer binding, % at 10 µM | P25098 | bead flow cytometry, FAM-aptamer displacement from GRK2;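 active = inhibition of aptamer binding above 40%, roughly 3 SD of noise, on plates passing a quality check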;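 note: median bead fluorescence of bound FAM aptamer so fluorescent compounds give negative values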
STEP block: blocks human striatal-enriched tyrosine phosphatase. recombinant STEP, OMFP fluorogenic substrate, fluorescence. inhibition, % at 20 µM. actives 0.25% (n = 360,000);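 active = inhibition at 20 µM, scaled per plate between control wells, above about 37%, limit read from the data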
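Assay system: isolated STEP enzyme / Timing: 20 min at room temperature, dark / Doses: 20 µM, 1% DMSO / Technique: fluorescence intensity, excitation 480 nm, emission 540 nm / Reagent: fluorogenic phosphatase substrate OMFP at 25 µM final / Measure: percent inhibition scaled to no-enzyme and uninhibited-enzyme controls, plate-pattern corrected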
LMPTP block: blocks human LMPTP phosphatase. P24666. recombinant LMPTP-A, OMFP fluorogenic substrate, fluorescence intensity. AID 651560. actives 0.22% (n = 360,000). inhibition, % at 20 µM;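 active = compounds that cut the enzyme signal by at least half of the control window in the single-dose screen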
Target sequence (P24666 whole entry, looked up): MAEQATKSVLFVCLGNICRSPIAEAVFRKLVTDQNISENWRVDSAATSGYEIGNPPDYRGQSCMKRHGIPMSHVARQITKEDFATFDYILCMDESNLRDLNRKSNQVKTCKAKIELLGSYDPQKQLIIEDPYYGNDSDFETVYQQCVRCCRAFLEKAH
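Assay system: LMPTP-A phosphatase enzyme | Input: 0.625 nM enzyme | Also added: Fluorogenic phosphatase substrate OMFP at 400 µM final | Compound dosing: One test concentration per compound, 20 µM, with 3% DMSO overall | Schedule: 50 min enzyme reaction at room temperature, protected from light | Signal: Fluorescence intensity | Benchmarks: no-enzyme and uninhibited controls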
Hits are given with their value; i = inactive; nt = no result shown.

SMILES | DNMT1 block | Scp-1 inhibitor | SUMO1-SIM PPI | GRK2 inh | STEP block | LMPTP block
O=C(NCCO)OC1CC2CC1[C@H]1CCCCN1C2=O (stereo partly specified) | nt | nt | i | nt | nt | i
O=c1cc(-c2ccc([N+](=O)[O-])cc2)nc2cc(-c3ccc(Cl)cc3)[nH]n12 | nt | nt | nt | 58 | nt | nt
COc1ccc2ncccc2c1Cc1c(OC)ccc2ncccc12 | i | i | i | nt | i | 55.9
Cc1ccccc1N=CC=C1OC(C)(C)C(C)(C)O1 | i | i | i | 54.0 | i | i
CC(=O)C[C@H]1SC[C@@H](C(C)C)N1S(=O)(=O)c1ccc(C)cc1 | nt | nt | i | nt | nt | i
COc1cc(/C=C2\SC(=S)N(C(C(=O)O)c3ccccc3)C2=O)cc(OC)c1OC (stereo unspecified) | i | i | i | i | i | i
CCn1cc(C(=O)O)c(=O)c2cc(F)c(N3CCN(C(=S)NC(=O)c4cccc(F)c4)CC3)cc21 | i | i | i | i | i | 66
Cn1c(N)c(C(=O)COC(=O)c2ccc3c(c2)C(=O)N(c2ccc(Cl)cc2)C3=O)c(=O)n(C)c1=O | i | i | 64.1 | i | i | i
Cc1cc(N2CCN(C(C(=O)NC3CCCC3)C(C)(C)C)CC2)c2ccccc2n1 (stereo unspecified) | nt | nt | i | nt | nt | i
Cc1oc(-c2cc(F)ccc2F)nc1CN1CCN(c2cnccn2)CC1 | i | i | 43.8 | i | i | i
COc1ccc(-[n+]2c(C)cc(/C=C3\Sc4ccccc4N3C)cc2C)cc1 | i | nt | i | 79 | i | i
Fc1cccc(NCCc2c[nH]c3ccccc23)n1 | i | i | i | i | i | i
CCCCCCCCN1C(=O)[C@H](CC(=O)NCc2ccc(OC)c(OC)c2)C[C@@]2(C(=O)OCC)CCCC=C12 | nt | nt | i | nt | nt | i
O=C(N/N=C/c1ccccc1O)c1cccc(C(F)(F)F)c1 | i | 53 | i | i | i | i
CSCCC(NC(=O)c1ccco1)C(=O)NCCc1ccc(Cl)cc1 (stereo unspecified) | i | i | i | i | i | i
COc1cc(/C=C(\C#N)C(=O)Nc2ccc(C(=O)O)cc2)ccc1OC(=O)c1cccc(F)c1 | i | i | i | 42.0 | i | i
O=C(CSc1nnc(-c2ccco2)c(-c2ccco2)n1)c1ccccc1 | 84.7 | i | i | i | i | i
COc1ccc(Cl)cc1/C=N/NC(=O)c1c(-c2ccccc2)noc1C | i | i | 53 | i | i | i
COc1cc(Br)c(C(=O)c2nccc3cc(OC)c(OC)cc23)cc1OC | 92.1 | i | i | i | i | i
C=CCn1c(C(C)n2c(-c3cnccn3)nc3ccccc32)nc2ccccc21 (stereo unspecified) | nt | nt | i | nt | nt | i
CC1CCc2c(sc(NC(=O)C3c4ccccc4Oc4ccccc43)c2C(N)=O)C1 (stereo unspecified) | i | i | i | i | i | i
O=C1Nc2ccccc2S/C1=C\C(=O)N1CCCC1 | nt | nt | nt | 81 | nt | nt
NC(=O)C1CCN(C(=O)c2ccc(Cl)c(NC(=O)c3cccs3)c2)CC1 | i | nt | i | nt | i | i
O=C(NN=Cc1c(O)ccc2ccccc12)c1ccc2c(c1)OCO2 | i | i | i | i | i | i
Cc1nc(CN(C)c2ncnc3ccc(-c4ccc5c(c4)OCO5)cc23)cs1 | i | nt | i | nt | i | i
CC(=O)COc1ccc2oc(=O)cc(-c3cc4ccccc4o3)c2c1 | i | i | i | i | i | i
C[n+]1c(-c2ccccc2)cc2c(=Cc3ccccc3)c3ccccc3n21 | 50.4 | i | i | nt | i | i
O=C(O)c1ccc(N=Nc2c(O)ccc3ncccc23)cc1 | i | 73.2 | i | i | i | i
